According to the RNAGym collection of RNA variant scans (doi:10.1126/science.aae0568):
Variants at the floor of the assay were thinned out.

B1: tRNA (parent)
chain: GUUCCGUUGGCGUAAUGGUAACGCGUCUCCCUCCUAAGGAGAAGACUGCGGGUUCGAGUCCCGUACGGAACG

Variants of: B1
Assay: yeast fitness relative to wild type (ratio to wild type); higher = fitter; tRNA-Arg(CCU), competitive growth, 37 C, YPD
Method in brief: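 Changes in genotype frequencies gave Darwinian fitness relative to wild type. Frequencies were read by 100-nucleotide paired-end sequencing of gene amplicons before and after pooled Saccharomyces cerevisiae strains, carrying tRNA-Arg(CCU) gene variants at the native locus, were competed in YPD at 37°C for 24 hours in six replicates. A genotype was kept only with ≥ 100 starting reads, and estimates < 0.5 were set to 0.5.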

Variant	yeast fitness
GUUCCGCUGGCGUAAUGGUAGCGCGUCUCCCUCCUAAGGACAAGACUGCGGGCUCGAGUCCCGAACGGAACG	≤ 0.5
GUUCCGCUGGCGUAAUGGUAACGCGUCUCCCUCCUAAGGAGUGGACUGCGGGUUCGAGUCCCGUACGGAACG	0.53
GUUCCGCUGGCGUAAUGGUAACGCGUCUCCCUCCUACGGCGAAGUCUGCGGGUUCGCGUCCCGUACGGAACG	0.573
GUUCCGCUGGCGUAAUGGUAACGCGUCUCCCUCCUAAGGAGCAGACUGCGGGUUUGAGUCCCGUACGGAACG	≤ 0.5
GUUCCGCUGGCGUAAUGGUGACGCGUCUCCCUCCUACGGAGAAGACUGCGGGUUCGAGUGCCGUUCGGACCG	≤ 0.5
GUUCCGCUGGCGUAAUGGUAACGCGUCUCCCUCCUAAGGGGAAGACUGCGGAUUCGAGUCCCGUCCGGAACG	≤ 0.5
GUUCCGCUGGCGUAAUGGUAACGCGUCUCGCUCCUAAGGAGAAGACUGCGGGUUCGACUCCCGUAUGGAACG	≤ 0.5
GUUCCGCUGGCGUAAUGGUAACGUGUCUCGCUCCUAAGGAGAAGCCUGCGGGUUCGAGUCGCGUACGGAACG	≤ 0.5
GUUCCGCUGGCGUAAUGGUAACGGGUCUCCAUCCUAAGGAGAAGACUGCGGGUUCGAGUCCCGUACGGAACG	≤ 0.5
GUUCCGCUGGCGUAAUGGUAACGCGUCUCCCUCCUGAGGAGAAGACUGCGGGUUCGAGUCCCGUACGGAACG	0.888
GUUCCGCUGGCGUAAUGGUUACGCGUCUCCCUCGUCAGGAGAAGACUGCGGGUUUGAGUCCCGUUCGGAACG	≤ 0.5
GUUCCGCUGGCGUAAUGGUAACGCGUCUCCCUCCUAAGGGGACGACUGCGGGUUCGAGUCCCGUACGGAACG	0.77
GUUCCGCUGGCGUAAUGGUAACGCGUCUCCCUCCUAAGGAGACGACUGAGGGUUCAAGUCCCGUACGGAACG	≤ 0.5
GUUCCGCUGGCGUAAUGGUAACGCGUCUGCCUCCUAAGGAGAAGACUGUGGGUUCGAGUCCCGUACGGAACG	0.712
GUUCCGCUGGUGUAAUGGGAACGCGUCUUCCCCGUAAGGAGAAGACUGCGGCUUCGAGUCCCGUACGGAGCG	≤ 0.5
GUUCCGCUGGCGUAAUGGUAUCGCGUCUCCCUCCUUCGGAGAAGACUGCGGGUUCGAGUCCCGUACGGAACG	≤ 0.5
GUUCCGCUGGCGUAAUGGUAUCGAGUCUCCCUCCUAAGGAGAAGACUGCGGGUUCGAGUCCUGCACGGAACG	0.661
GUUCCGCUGGCGUAAUGGUAACGCGUCUCCCUCCUAAGGAGAAGCCUGCGGGUUCGAGUCCCGUACGGAACG	0.761
GUUCCGCUGGCGUAAUGGUAACGCGUCUCCCUCCUAAGGAGAAGUCUGCGGGUUCGAGUCCCGUACGGAACG	0.837
GUUCCGCUGGCGUAAUGGUAACGCGUGUCCCUCCUAAGGAGAAGACUGCGGGUUCGAGUCCCGUACGGAACG	0.696
GUUCCGCUGGCGUAAUGGUAACGCGUAUCCCUCCUAAGGAGAAGACUGCGGGUUCGAGUCCCGUACGGAACG	0.894
GUUCCGCUGGCGUAAUGGUAACGCGUCUCCCUCCUACGGAGAAGACUGCGGGUUCGAGUCGCGUACGGAACG	≤ 0.5
GUUCCGCUGGCGUAAUGGUAACGCGUCUCUCUCCUAGGGAGAAGAUUGCGGCUUCGAGUCCGGUACGGACCG	≤ 0.5
GUUCCGCUGGUGUAAUGGUAACGCGUCUCCCUCCUAAGGAGAAGACUGCGGGUUCGAGUCUCGUGCGCAACG	≤ 0.5
GUUCCGCUGGCGUAAUGGUAACGCGUCUGCCUCCUAAGGAGAAGCCUGCGGGUUCGAGUCCGGUCCGGAACG	≤ 0.5

Variant	yeast fitness
GUUCCGCUGGUGUAAUGGUAACGCGUCUCCCUCCUAAGCAGAAGUCUGCGGGUUCGAGUCCCGUACAGAACG	≤ 0.5
GUUCCGCUGGGGUAAUGGUAACGCGCCUCCCUCCUAAGGAGAAGACUGCGGGUUCGAGUCCCGUACGGAACG	≤ 0.5
GUUCCGCUGGCGUAAUGGUAACGCGUCUCCCUCCUAGGGAGCAGACUGGGGGUUCGAGUCUCAUACGGAACG	≤ 0.5
GUUCCGCUGGGGUAAUGGUAACGAGUCUCCCUCCUAAGGAGAAGACAGCGGGUUCGAGUCCCGCACUGAACG	≤ 0.5
GUUCCGCUGGCGUAAUGGUGACGCGUCUCCCUCCUAAGGAGAAGACUGCGGGUUCGAGUCUCGUACGGAACG	0.587
GUUCCGCUGGCGUAAUGGUAACGCGUCUCCCUCCUAAGGAGAAGACUGCGGGUUCGAGUCCCGUGCGGAACG	0.95
GUUCCGCUGGCGUAAUGGUAACGCGUCUCCCUCCUAAGGAGAAGACUGCGGGUUCGAGUCCCGUCCGGAACG	0.912
GUUCCGCUGGGGUAAUGGUAACGUGUCUCCCUCCUAAGGAGAAGACUACGGGUUCGAGUCCCAUACGGAACG	≤ 0.5
GUUCCGCUGGCGUAAUGGUAACGCGUAUCCCUCCUAAGGAGAAGACUGCGGGUUCGAGUCCCGGACGGAACG	≤ 0.5
GUUCCGCUGGCGUAAUGGUAACGCGUUUACCUCCUAAGGAGAAGACUGCGGGUUCGACUCCCGUACGGAACG	≤ 0.5
GUUCCGCUGGUGUAAUGGUAACGCGUCUCCCUCAUAAGGAGAAGCCUGCGGGUUCGAGUCCCGUACGAAACG	≤ 0.5
GUUCCGCUGGCGUAAUGGUAACGCGUCUCCCUCCUAUGGAGAAGACUGCGGGUUCGAGUCCCGUACGGAACG	0.625
GUUCCGCUGGCGUAAUGGUAACGAGUCUCCCUCCUAAGGAGAAGACUGCGGGUUCGAGUCCCGUACGGAACG	0.623
GUUCCGCUGGCGUAAUGGUACCGCGUCUCCCUCAGAAGGAGAACACUGCGGGUUCGAGUCGCGUACGGAACG	≤ 0.5
GUUCCGCUGGCGUAAUGGUAACGCGUCUCCCUCCUAAGGAGAAGCCUGCAGGUUCGAGUCCUGUACGGAACG	0.547
GUUCCGCUGGCGUAAUGGUAACGCGUCUCUCUCCUAAGGAGAAGACUGCGGGUUCGAGUCCCGUAGGGAACG	≤ 0.5
GUUCCGCUGGCGUAAUGGUAACGCGUCUUCCUCCUAAGGAGAAGAUUGCGGGUUCGAGUCCCGUUCGGAACG	≤ 0.5
GUUCCGCUGGCGUAAUGGUAAGGCGUCUCCCUCCUAAGGUGAAGACUGCGGGUUCGAGUCCCGUACGGCACG	0.574
GUUCCGCUGGCGUAAUGGUGACGCGUCUCCCUCCUAAGGUGAAGACUGCGGGUUCGAGUCCCGUACGGAACG	0.597
GUUCCGCUGGCGUAAUGGUAACGCGUCUCCCUCCUAAGGAGAAGACUGCGGGUUCGAGUCCCGUACGGCACG	0.921
GUUCCGCUGGCGUAAUGGUAACGCGUCUCCCUCCUAAGGAGAAGACUGCGGGUUCGAGUCCCGUACGGGACG	0.817
GUUCCGCUGGCGUAAUGGUAACGCGUUUCCCUGGUAAGGAGAAAACUGCAGAUUCGAGUCCCGUACGGAACG	≤ 0.5
GUUCCGCUGGCGUAAUGGUAACGGGUCUCCCUCCUAAGGAGAAGACUGCGGGUUCGAGUCCCGUCCGGAACG	≤ 0.5
GUUCCGCUGGCGUAAUGGUAACGCGUCUCCCUCCUAAGGUGUAGACUGCGGGUACGAGUCCCGUACGGAACG	0.661
GUUCCGCUGGCGUAAUGGUAACGCGUCUCCCUCCUUAGGAGAAGACUGCCGGUUCGAGUACCGUACGGAACG	0.57

Variant	yeast fitness
GUUCCGCUGGGGGAAUGGUAACGCGUCUCUCUCCUAAGGAGAAGACUGCGGGUUCGAGUCCCGUACGGAACG	≤ 0.5
GUUCCGCUGGCGUAAUGGUAACGCGUCUCCCUCCUAGGGAGCAGACUGGGGGUUCGAGUCCCGUAGGGAUCG	≤ 0.5
GUUCCGCUGGCGUAAUGGUAACGCGUCUCCCUCCUGAGGAGAAGACUGCGGGUUCGUGUCCCGUACGGAACG	0.566
GUUCCGCUGGCGUAAUGGUAACGCGUCUCCCUCCUAAGGAGAAGACUGCGGGUUCGAGUCCCGUACGGAUCG	0.692
GUUCCGCUGGCGUAAUGGUAACGCGUCUCCCUCCUAAGGAGAAGACUGCGGGUUCGAGUCCCGUACGGACCG	0.742
GUUCCGCUGGGGAAAUGGUAACGCGUCUUCCUCCUAAGGAGAAGACUGCGGGUUCGAGUCCCGUACGGUACG	≤ 0.5
GUUCCGCUGGCGUAAUGGUACCGCGUCUCCCUCGGAAGGAGAACACUGCGGGUUCGAGUCGCGUACGGAACG	0.636
GUUCCGCUGGCGUAAUGGUAACGCGUCUCCCUCCUAAGGAGGAGACUGCGGGUCCGAGUCCCGUACGGAACG	0.549
GUUCCGCUGGCGUAAUGGUAAUGCGUCUCCAUCCUAAAGAGAAGAGUGCGGGUUCGAGUCCCGUACCGAACG	≤ 0.5
GUUCCGCUGGCGUAAUGGUAACGCGUCUCCCUCCUAGGGAGAAGACUGCGGGUUAGACUCCCGUACGGAACG	≤ 0.5
GUUCCGCUGGCGUAAUGGUAACGAGUCUCCCUCCUAAGGAGAAGACUGCGGGUUCGAGUCUCGUACGGAACG	0.543
GUUCCGCUGGCGUAAUGGUAACGCGUCUCCCUCCUGAGGAGAUGACUGCGGGUUCGAGUCCGGUACGGAACG	0.603
GUUCCGCUGGCGUAAUGGUAACGCGUCUCCCUCCUUAGGAGAAGACUGGGGGUUCGAGUCCCGUACGGAACG	0.744
GUUCCGCUGGCGUAAUGGUAACGCGUCUCCCUCCUAAGGAGGAGACUGCGGGUUCGAGUCCCGUACGGAACG	0.716
GUUCCGCUGGCGUAAUGGUAACGUGUCUCCCUCCUAAGGAGAAGACUGCGGGUACGAGUCCCGUACGGAACG	≤ 0.5
GUUCCGCUGGCGUAAUGGUAACGCGUCUCACUCCUAAGGAGAAGACUGCGGGUUCGAGUACCGUACGGAACG	≤ 0.5
GUUCCGCUGGCGUAAUGGUAACGCGUCUCCCUCCUAAGGAGAAGACUGCGGGUUCGAGUCCCGUUCGGCACG	0.532
GUUCCGCUGGCGUAAUGGUACCGCGUUUCCCUCCUAAGGAGAAGACUGCGGGUUCGAGUCCCGUACGGAACG	≤ 0.5
GUUCCGCUGGCGUAAUGGUAACGCGUUUCCCUCCUAAGGAGAAGUCUGCGGGUUCGAGUCCCGUAUGGAACG	0.617
GUUCCGCUGGCGUAAUGGUUACGCGUCUCCCUCCUGAGGUGAAGACUGCGGGUUCGAGUCCCGUACGGAACG	≤ 0.5
GUUCCGCUGGCGUAAUGGUAACGCGUCUCCCUCCUAAGGAGAUGACUGGGGGUUCGAGUCCCGUACGGAACG	≤ 0.5
GUUCCGCUGGUGUAAUGGUAACGCGUCUCCCUCCUAAGCAGAAGUCUGCGGGUUCGAGUCUCGUACGGAACG	≤ 0.5
GUUCCGCUGGCGUAAUGGUUACGCGUCUCCCUCCUGAGGAGAAGACUGCGGGUUCGAGUCCUGUACGGAACG	≤ 0.5
GUUCCGCUGGAGUAAUGGUAACGCGUCUCCCUCCUAAGGAGAAGACUGCGGGUUCGAGUCCCGUACUGAACG	≤ 0.5
GUUCCGCUGGCGUAAUGGUACCGCGUCUCCAUCCUAAGGAGAAGACUGCGGGUUCGAGUCCCGUACGGAACG	≤ 0.5
